Experimental data published in ChEMBL document CHEMBL1155449, “Peptide HIV-1 integrase inhibitors from HIV-1 gene products” (J Med Chem, 2010).
The source made the active and inactive calls. The rule behind the calls is not given here. Where a SMILES comes first, the peptide text is derived from it.

Columns and labels:
MT4 = test: Cytotoxicity against human MT4 cells assessed as firefly luciferase activity at 1 to 100 uM after 6 to 7 days by chemiluminescence assay; assay type: cell-based; details: mt4, 100 µM
Summary of the method: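 1×10^3 MT-4 Luc cells constitutively expressing luciferase were exposed to varying peptide concentrations in the HIV-1 HXB2 (ca. 0.2-10 ng p24) infection format. Cells lysed after 6-7 d and luciferase measured by chemiluminescence. Cytotoxicity is read as loss of luciferase signal.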

[1] = tested on: Human immunodeficiency virus 1; test: Antiviral activity against HIV1 HXB2 infected in human MT4 cells assessed as firefly luciferase activity at 20 uM after 6 to 7 days by chemiluminescence assay; assay type: functional, organism-based
Summary of the method: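 MT-4 Luc cells (constitutively high luciferase; HIV-1-induced cell death lowers signal), 1×10^3 cells per well, infected with HIV-1 HXB2 (ca. 0.2-10 ng p24) with varying peptide concentrations present. Lysed 6-7 d post-infection; luciferase read by chemiluminescence. Protection from HIV-1-induced death keeps signal high, and a fall in signal also serves as the cytotoxicity read-out.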

[2] = tested on: Human immunodeficiency virus 1; test: Antiviral activity against HIV1 HXB2 infected in CD4/CXCR4-expressing human NP2 cells assessed as total genome of infected virus at 0.5 uM measured on day 2 post viral infection by quantitative RT-PCR analysis relative to control; assay type: functional
Summary of the method: (§1)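 NP2-CD4-CXCR4 cells infected with HIV-1 HXB2 with or without 0.5 μM peptide (DMSO control). Genomic DNA extracted day 2 post-infection. Viral DNA quantified by real-time PCR for strong-stop DNA, late reverse-transcription products, Alu-LTR (integrated) and 2-LTR (end-joined) products. Each is expressed as % of the DMSO-treated control.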

[3] = molecular target: Human immunodeficiency virus type 1 integrase (Human immunodeficiency virus 1) (UniProt Q7ZJM1); test: Inhibition of HIV1 HXB2 integrase-mediated integrate viral genome production in CD4/CXCR4-expressing human NP2 cells assessed as production of integrate viral genome at 0.5 uM measured on day 2 post viral infection by quantitative RT-PCR analysis; assay type: cell-based; parameters: scale not given: the % may be the effect or the level left; summary of the method: as §1
[4] = tested on: Human immunodeficiency virus 1; test: Antiviral activity against HIV1 JRCSF infected in CD4/CCR5-expressing human NP2 cells assessed as inhibition of viral p24 antigen production at 0.8 uM measured on day 4 post viral infection by ELISA; assay type: functional; details: Human immunodeficiency virus 1, JRCSF ISOLATE, NP2, 96 h
Summary of the method: (§2)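 1×10^5 NP2-CD4-CCR5 cells incubated 30 min at room temperature with HIV-1 JR-CSF supernatant (ca. 0.2-50 ng p24), washed and cultured with varying peptide concentrations. Supernatant p24 measured by ELISA on day 4 post-infection.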

[5] = molecular target: T1, Human immunodeficiency virus type 1 integrase (Human immunodeficiency virus 1, UniProt Q7ZJM1); test: Inhibition of HIV1 integrase 3'-end processing activity after 1 hr by densitometric analysis
[6] = molecular target: Human immunodeficiency virus type 1 reverse transcriptase (Human immunodeficiency virus 1, UniProt Q72547); test: Inhibition of HIV1 reverse transcriptase-associated ribonuclease H activity by fluorescence assay
[7] = Selectivity index, ratio of cytotoxicity against human MT4 cells to antiviral activity against HIV1 JRCSF infected in CD4/CCR5-expressing human NP2 cells; assay type: toxicity, cell-based; details: read-out: Selectivity Index
[8] = tested on: Human immunodeficiency virus 1; test: Antiviral activity against HIV1 HXB2 infected in CD4/CXCR4-expressing human NP2 cells assessed as host cellular enzyme catalyzed end-joined viral genome production at 0.5 uM measured on day 2 post viral infection by quantitative RT-PCR analysis relative to control; assay type: functional; summary of the method: as §1
[9] = tested on: Human immunodeficiency virus 1; test: Antiviral activity against HIV1 HXB2 infected in human MT4 cells assessed as inhibition of viral p24 antigen production at 0.5 uM measured on day 4 post viral infection by ELISA; assay type: functional, organism-based
Summary of the method: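 1×10^5 MT-4 cells incubated 30 min at room temperature with HIV-1 HXB2 supernatant (ca. 0.2-50 ng p24), washed and cultured with 0.5 μM peptide or without. Supernatants collected at several time points for p24 ELISA, with cells passaged as needed.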

[10] = tested on: Human immunodeficiency virus 1; test: Antiviral activity against HIV1 JRCSF infected in CD4/CCR5-expressing human NP2 cells assessed as inhibition of viral p24 antigen production measured on day 4 post viral infection by ELISA; assay type: functional, organism-based; details: JRCSF ISOLATE; summary of the method: as §2
[11] = molecular target: T1, Human immunodeficiency virus type 1 integrase; test: Inhibition of HIV1 integrase strand transfer activity after 1 hr by densitometric analysis
[12] = tested on: Human immunodeficiency virus 1; test: Antiviral activity against HIV1 HXB2 infected in CD4/CXCR4-expressing human NP2 cells assessed as generation of viral DNA at late stage of reverse transcription at 0.5 uM measured on day 2 post viral infection by quantitative RT-PCR analysis relative to control; assay type: functional; summary of the method: as §1

T1 sequence (Q7ZJM1 whole entry): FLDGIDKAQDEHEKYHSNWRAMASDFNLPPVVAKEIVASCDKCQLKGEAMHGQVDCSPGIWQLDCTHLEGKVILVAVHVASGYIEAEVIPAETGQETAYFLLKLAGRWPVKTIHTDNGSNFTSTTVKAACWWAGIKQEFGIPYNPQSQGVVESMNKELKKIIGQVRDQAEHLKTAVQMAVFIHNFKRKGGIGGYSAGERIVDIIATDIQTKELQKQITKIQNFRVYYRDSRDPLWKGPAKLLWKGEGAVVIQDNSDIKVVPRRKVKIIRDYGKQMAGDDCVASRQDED
Human immunodeficiency virus type 1 integrase (Human immunodeficiency virus 1), sequence (Q7ZJM1 as listed by the source): as the sequence (Q7ZJM1 whole entry) above

SMILES	Activity (MT4)	Activity [1]	Activity [2]	Activity [3]	inhibition at 0.8 µM [4]	IC50 [5]	IC50 [6]	selectivity ratio [7]	Activity [8]	inhibition [9]	inhibition [10]	IC50 [11]	Activity [12]
CC[C@H](C)[C@H](NC(C)=O)C(=O)N[C@@H](Cc1cnc[nH]1)C(=O)N[C@@H](Cc1ccccc1)C(=O)N[C@@H](CCCNC(=N)N)C(=O)N[C@H](C(=O)NCC(=O)N[C@@H](CCCNC(=N)N)C(=O)N[C@@H](CCCNC(=N)N)C(=O)N[C@@H](CCCNC(=N)N)C(=O)N[C@@H](CCCNC(=N)N)C(=O)N[C@@H](CCCNC(=N)N)C(=O)N[C@@H](CCCNC(=N)N)C(=O)N[C@@H](CCCNC(=N)N)C(=O)N[C@@H](CCCNC(=N)N)C(N)=O)[C@@H](C)CC (Ac-IHFRIGRRRRRRRR-NH2)	Non-toxic	inactive	–	–	–	–	–	–	–	–	–	–	–
CC[C@H](C)[C@H](NC(=O)[C@H](CCCNC(=N)N)NC(=O)[C@H](Cc1ccccc1)NC(=O)[C@H](Cc1cnc[nH]1)NC(=O)[C@@H](NC(=O)[C@H](Cc1ccccc1)NC(=O)[C@H](CC(C)C)NC(=O)[C@H](CC(C)C)NC(=O)[C@H](CCC(N)=O)NC(=O)[C@H](CCC(N)=O)NC(=O)[C@H](CC(C)C)NC(C)=O)[C@@H](C)CC)C(=O)NCC(=O)N[C@@H](CCCNC(=N)N)C(=O)N[C@@H](CCCNC(=N)N)C(=O)N[C@@H](CCCNC(=N)N)C(=O)N[C@@H](CCCNC(=N)N)C(=O)N[C@@H](CCCNC(=N)N)C(=O)N[C@@H](CCCNC(=N)N)C(=O)N[C@@H](CCCNC(=N)N)C(=O)N[C@@H](CCCNC(=N)N)C(N)=O	Non-toxic	–	139.7%	15.8%	50%	8 nM	> 500 nM	10	779.8%	Active	Dose-dependent effect	4 nM	84.4%
CC(=O)N[C@@H](CC(C)C)C(=O)N[C@@H](CCC(N)=O)C(=O)N[C@@H](CCC(N)=O)C(=O)N[C@@H](CC(C)C)C(=O)N[C@@H](CC(C)C)C(=O)N[C@@H](Cc1ccccc1)C(=O)N[C@@H](CCCNC(=N)N)C(=O)N[C@@H](CCCNC(=N)N)C(=O)N[C@@H](CCCNC(=N)N)C(=O)N[C@@H](CCCNC(=N)N)C(=O)N[C@@H](CCCNC(=N)N)C(=O)N[C@@H](CCCNC(=N)N)C(=O)N[C@@H](CCCNC(=N)N)C(=O)N[C@@H](CCCNC(=N)N)C(N)=O (Ac-LQQLLFRRRRRRRR-NH2)	Non-toxic	–	–	–	–	–	–	–	–	–	–	–	–
CC[C@H](C)[C@H](NC(=O)[C@H](C)NC(=O)[C@H](CCC(=O)O)NC(C)=O)C(=O)N[C@H](C(=O)N[C@@H](CCCNC(=N)N)C(=O)N[C@H](C(=O)N[C@@H](CC(C)C)C(=O)N[C@@H](CCC(N)=O)C(=O)N[C@@H](CCC(N)=O)C(=O)N[C@@H](CC(C)C)C(=O)N[C@@H](CC(C)C)C(=O)N[C@@H](Cc1ccccc1)C(=O)N[C@H](C(=O)N[C@@H](Cc1cnc[nH]1)C(=O)N[C@@H](Cc1ccccc1)C(=O)N[C@@H](CCCNC(=N)N)C(=O)N[C@H](C(=O)NCC(=O)N[C@@H](CCCNC(=N)N)C(=O)N[C@@H](CCCNC(=N)N)C(=O)N[C@@H](CCCNC(=N)N)C(=O)N[C@@H](CCCNC(=N)N)C(=O)N[C@@H](CCCNC(=N)N)C(=O)N[C@@H](CCCNC(=N)N)C(=O)N[C@@H](CCCNC(=N)N)C(=O)N[C@@H](CCCNC(=N)N)C(N)=O)[C@@H](C)CC)[C@@H](C)CC)[C@@H](C)CC)[C@@H](C)CC	Non-toxic	Active	–	–	–	6 nM	> 500 nM	–	–	–	–	5 nM	–
